Measured values as given in PMC10907882 (Pharmacology Research & Perspectives, 2024).

How the values were obtained:
[1] = twice‐daily dosing for 2 weeks; healthy elderly and patients with mild to moderate Alzheimer's disease; cited from earlier work
[2] = target: T1, rec human calpain‐2 (Homo sapiens, UniProt P17655); test: In vitro calpain assay; format: biochemical
T1 sequence (P17655 1-700): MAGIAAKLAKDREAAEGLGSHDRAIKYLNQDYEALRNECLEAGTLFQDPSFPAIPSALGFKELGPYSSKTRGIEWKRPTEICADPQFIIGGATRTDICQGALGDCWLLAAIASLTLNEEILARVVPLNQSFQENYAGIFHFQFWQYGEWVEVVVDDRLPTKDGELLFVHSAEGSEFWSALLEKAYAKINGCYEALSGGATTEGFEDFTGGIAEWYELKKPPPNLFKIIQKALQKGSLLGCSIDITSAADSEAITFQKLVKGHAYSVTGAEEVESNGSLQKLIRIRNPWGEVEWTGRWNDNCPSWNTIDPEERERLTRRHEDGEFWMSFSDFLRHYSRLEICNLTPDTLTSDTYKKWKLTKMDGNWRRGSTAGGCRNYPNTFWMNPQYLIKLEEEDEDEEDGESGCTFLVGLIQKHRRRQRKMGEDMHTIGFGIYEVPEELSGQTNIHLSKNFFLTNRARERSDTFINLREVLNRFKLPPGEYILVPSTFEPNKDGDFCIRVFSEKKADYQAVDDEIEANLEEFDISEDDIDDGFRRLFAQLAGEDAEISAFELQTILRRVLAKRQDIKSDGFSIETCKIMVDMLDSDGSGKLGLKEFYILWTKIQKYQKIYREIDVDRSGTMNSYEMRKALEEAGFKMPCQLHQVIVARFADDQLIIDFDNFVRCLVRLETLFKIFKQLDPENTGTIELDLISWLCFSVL
Outline: (§1)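 Enzymes were purified human erythrocyte calpain-1 (8 μg) or bacterially expressed recombinant human calpain-2. Buffer was 60 mM imidazole-HCl pH 7.3 with 5 mM CaCl₂, 5 mM cysteine, 2.5 mM β-mercaptoethanol, 0.5 mM Suc-Leu-Tyr-AMC and test compound (0–20 μM). Reactions were started with enzyme and run at 30°C for 15 min, reading AMC fluorescence (380/450 nm) every 30 s. IC50 came from sigmoidal fits of linear rates; Ki from mean IC50 assuming competitive binding.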

[3] = target: T2, mouse calpain‐1 (Mus musculus, UniProt O35350); test: Ex‐vivo calpain assay, mouse pons‐cerebellum membrane fractions, 20 μM calcium; format: biochemical; conditions: read-out: IC50 for mouse calpain‐1, endogenous brain calpain‐1, membrane fractions
T2 sequence (O35350 1-713): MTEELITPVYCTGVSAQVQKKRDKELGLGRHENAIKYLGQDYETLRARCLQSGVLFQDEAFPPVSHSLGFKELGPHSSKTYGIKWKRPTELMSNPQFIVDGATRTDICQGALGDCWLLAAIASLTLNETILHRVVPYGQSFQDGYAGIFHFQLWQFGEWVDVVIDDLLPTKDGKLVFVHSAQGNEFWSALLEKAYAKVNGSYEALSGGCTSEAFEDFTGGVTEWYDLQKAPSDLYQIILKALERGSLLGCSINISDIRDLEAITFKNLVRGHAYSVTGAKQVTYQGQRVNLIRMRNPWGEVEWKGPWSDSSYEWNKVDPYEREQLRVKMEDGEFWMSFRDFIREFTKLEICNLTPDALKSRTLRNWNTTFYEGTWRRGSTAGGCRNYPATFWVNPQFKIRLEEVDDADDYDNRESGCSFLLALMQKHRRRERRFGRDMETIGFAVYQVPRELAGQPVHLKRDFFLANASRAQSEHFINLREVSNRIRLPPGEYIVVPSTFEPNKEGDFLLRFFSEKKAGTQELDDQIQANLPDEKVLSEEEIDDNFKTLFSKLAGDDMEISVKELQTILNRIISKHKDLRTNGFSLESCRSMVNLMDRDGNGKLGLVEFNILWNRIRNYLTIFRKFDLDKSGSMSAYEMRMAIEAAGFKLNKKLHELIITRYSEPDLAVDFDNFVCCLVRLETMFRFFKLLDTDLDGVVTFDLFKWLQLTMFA
T2 sequence (O88456 1-268 partner): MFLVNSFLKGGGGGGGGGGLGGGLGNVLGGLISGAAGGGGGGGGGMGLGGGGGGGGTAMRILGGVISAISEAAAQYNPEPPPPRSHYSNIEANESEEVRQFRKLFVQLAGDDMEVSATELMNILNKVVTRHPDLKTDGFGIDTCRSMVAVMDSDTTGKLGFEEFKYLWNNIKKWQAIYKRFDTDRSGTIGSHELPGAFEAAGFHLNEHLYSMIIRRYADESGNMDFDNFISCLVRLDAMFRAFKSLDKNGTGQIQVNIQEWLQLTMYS
Outline: (§2)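 Membrane fractions from mouse pons-cerebellum were resuspended in 60 mM imidazole-HCl pH 7.3 with 5 mM cysteine and 2.5 mM β-mercaptoethanol and exposed to test compound concentrations. Calpain-1 was assayed in wild-type membranes with 20 μM calcium. Calpain-2 was assayed in calpain-1 knockout membranes with 2 mM calcium. Substrate was Suc-Leu-Tyr-AMC (0.5 mM). Two experiments.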

[4] = target: T3, human calpain‐1 (Homo sapiens, UniProt P07384); test: In vitro calpain assay; format: biochemical; conditions: read-out: K i for human calpain‐1; purified human calpain‐1; means ± SEM of three experiments or single experiment
T3 sequence (P07384 1-714): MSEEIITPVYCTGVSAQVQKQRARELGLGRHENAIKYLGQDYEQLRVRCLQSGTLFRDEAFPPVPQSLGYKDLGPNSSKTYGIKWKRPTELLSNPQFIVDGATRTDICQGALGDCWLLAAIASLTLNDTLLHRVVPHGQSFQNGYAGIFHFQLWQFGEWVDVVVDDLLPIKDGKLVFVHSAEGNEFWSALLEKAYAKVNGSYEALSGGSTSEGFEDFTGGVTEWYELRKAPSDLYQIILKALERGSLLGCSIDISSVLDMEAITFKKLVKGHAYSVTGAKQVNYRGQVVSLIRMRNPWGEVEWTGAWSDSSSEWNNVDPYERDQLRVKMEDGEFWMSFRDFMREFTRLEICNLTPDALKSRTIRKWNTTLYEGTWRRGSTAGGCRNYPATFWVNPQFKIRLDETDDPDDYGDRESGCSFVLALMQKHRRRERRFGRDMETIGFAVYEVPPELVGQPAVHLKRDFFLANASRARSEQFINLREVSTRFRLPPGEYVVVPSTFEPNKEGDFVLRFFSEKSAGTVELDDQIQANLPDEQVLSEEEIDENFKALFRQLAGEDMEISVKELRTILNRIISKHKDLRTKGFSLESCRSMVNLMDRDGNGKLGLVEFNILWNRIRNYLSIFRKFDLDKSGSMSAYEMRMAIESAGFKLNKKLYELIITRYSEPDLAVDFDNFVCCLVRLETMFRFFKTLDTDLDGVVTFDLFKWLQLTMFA
T3 sequence (P04632 1-268 partner): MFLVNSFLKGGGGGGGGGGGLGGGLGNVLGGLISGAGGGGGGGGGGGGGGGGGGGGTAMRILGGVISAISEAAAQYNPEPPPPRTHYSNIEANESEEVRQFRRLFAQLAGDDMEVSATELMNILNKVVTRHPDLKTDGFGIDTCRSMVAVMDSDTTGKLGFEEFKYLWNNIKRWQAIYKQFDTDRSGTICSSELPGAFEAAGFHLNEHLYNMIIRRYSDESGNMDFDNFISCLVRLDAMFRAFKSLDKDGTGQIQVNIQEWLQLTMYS
Outline: as §1

[5] = target: T4, mouse calpain‐2 (Mus musculus, UniProt O08529); test: Ex‐vivo calpain assay, mouse pons‐cerebellum membrane fractions, 2 mM calcium; format: biochemical; conditions: mouse brain enzymes
T4 sequence (O08529 1-700): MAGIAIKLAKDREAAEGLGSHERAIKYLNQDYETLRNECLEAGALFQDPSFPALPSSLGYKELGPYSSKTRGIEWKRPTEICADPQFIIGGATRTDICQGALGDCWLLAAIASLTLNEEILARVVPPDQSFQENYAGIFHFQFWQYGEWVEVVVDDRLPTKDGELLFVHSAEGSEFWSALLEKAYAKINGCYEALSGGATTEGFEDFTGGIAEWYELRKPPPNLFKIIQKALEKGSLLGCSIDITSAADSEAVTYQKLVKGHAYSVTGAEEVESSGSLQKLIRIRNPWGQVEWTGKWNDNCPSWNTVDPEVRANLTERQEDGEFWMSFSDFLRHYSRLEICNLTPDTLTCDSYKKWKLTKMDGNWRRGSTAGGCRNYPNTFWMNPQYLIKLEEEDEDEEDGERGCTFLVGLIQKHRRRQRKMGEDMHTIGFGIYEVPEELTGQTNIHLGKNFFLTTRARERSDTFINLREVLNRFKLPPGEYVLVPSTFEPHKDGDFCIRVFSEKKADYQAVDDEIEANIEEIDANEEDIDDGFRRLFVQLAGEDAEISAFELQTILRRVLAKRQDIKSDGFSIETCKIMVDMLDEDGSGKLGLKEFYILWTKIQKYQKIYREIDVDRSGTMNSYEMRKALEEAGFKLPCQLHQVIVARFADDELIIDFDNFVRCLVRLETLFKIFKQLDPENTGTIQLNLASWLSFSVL
T4 sequence (O88456 1-268 partner): T2 sequence (O88456 1-268 partner)
Outline: as §2

[6] = system: calpain‐2; conditions: reported; cited from earlier work

SMILES	adverse effects in Phase I [1]	Ratio 1/2 (K i calpain‐1 / calpain‐2) ([2]; human enzymes)	Ki ([2]; read-out: K i for rec human calpain‐2, recombinant human calpain‐2, means ± SEM of three experiments or single experiment) [nM]	IC50 [3] [nM]	Ki [4] [nM]	Ratio 1/2 (IC50 calpain‐1 / calpain‐2) [5]	difference in K i values for calpain‐2 vs calpain‐1 [6] [fold]
O=C(NC1CC1)C(=O)C(Cc1ccccc1)NC(=O)[C@H]1CCC(=O)N1Cc1ccccc1 (stereo partly shown) [ABT‐957]	did not result in significant adverse effects						
CCC(NC(=O)[C@H](CC(C)C)NC(=O)OCc1ccccc1)C(=O)C(=O)NCc1cc(OC)cc(OC)c1 (stereo partly shown) [Compound C2I, Z‐Leu‐Abu‐CONH‐CH2‐C6H3(3,5‐(OMe)2)]		2.3	55 ± 7	1130	124 ± 6	26	100
